According to ChEMBL document CHEMBL1138791, “Acyl sulfonamide anti-proliferatives: benzene substituent structure-activity relationships for a novel class of antitumor agents” (J Med Chem, 2004):

What was measured:
[1] = system: HCT-116; assay: Diameter of zone of inhibition for cell colony formation of solid tumor HCT116 at the dose of 200 ug; type: functional, Homo sapiens
In short: (§1)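 HCT116, L1210 leukaemia and normal fibroblast cells were seeded in soft agar in separate 60 mm dishes. The compound was applied to a filter-paper disk laid on the agar. Colony-formation inhibition zones were read after 6–7 days at 37 °C and expressed in zone units (200 units = 6.5 mm; 950 = total inhibition; 0 = none). n > 2 unless otherwise indicated.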

[2] = system: L1210; assay: Diameter of zone of inhibition for cell colony formation of leukemia L1210 at the dose of 200 ug; type: functional, Mus musculus
In short: (§2)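 Soft agar disk diffusion: leukemia (L1210), solid tumor (HCT116, or colon H15) and normal fibroblast cells seeded in soft agar in separate 60 mm dishes. Compound applied to a filter paper disk (dose in μg/disk) set on the agar. Colony-formation inhibition zones read after 6–7 days at 37 °C. 200 zone units = 6.5 mm; 950 = total inhibition; a range marks partial colony shrinkage. n > 2 unless noted.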

[3] = Diameter of zone of inhibition for cell colony formation of normal fibroblast at the dose of 200 ug; Range is 0-4.875; type: functional, Homo sapiens; in short: as §2
[4] = Diameter of zone of inhibition for cell colony formation of solid tumor H15 at the dose of 210 ug; type: functional, Homo sapiens; in short: as §2
[5] = system: Mus musculus; assay: Tumor growth delay of human HCT116 colorectal carcinoma in mice after intravenous administration at dose of 63 mg/kg; type: functional
In short: (§3)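 Female nude mice were implanted with HCT116 tumour tissue from donor mice and randomized once tumours averaged 100 mm3. The sodium salt in saline (pH 7.4) was given by iv bolus on days 1–5 and 8–12. Tumour volumes were recorded twice weekly. TGD = T − C, the time to reach 500 mm3 taken from a fitted tumour-growth model.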

[6] = system: Mus musculus; assay: Tumor growth delay of human HCT116 colorectal carcinoma in mice after intravenous administration at dose of 32 mg/kg; type: functional; in short: as §3
[7] = system: L1210; assay: Diameter of zone of inhibition for cell colony formation of leukemia L1210 at the dose of 210 ug; type: functional, Mus musculus; in short: as §2
[8] = Diameter of zone of inhibition for cell colony formation of normal fibroblast at the dose of 210 ug; Range is 0-11.375; type: functional, Homo sapiens; in short: as §2
[9] = Diameter of zone of inhibition for cell colony formation of normal fibroblast at the dose of 210 ug; Range is 0-2.6; type: functional, Homo sapiens; in short: as §2
[10] = system: HCT-116; assay: Diameter of zone of inhibition for cell colony formation of solid tumor HCT116 at the dose of 210 ug; type: functional, Homo sapiens; in short: as §1

SMILES	Inhibition [1] [mm]	Inhibition [2] [mm]	Inhibition [3] [mm]	Inhibition [4] [mm]	Growth delay [5] [days]	Growth delay [6] [days]	Inhibition [7] [mm]	Inhibition [8] [mm]	Inhibition [9] [mm]	Inhibition [10] [mm]
O=C(NS(=O)(=O)c1ccc(Cl)cc1)c1ccc(Cl)c(Cl)c1	13	6.5	4.87							
O=C(NS(=O)(=O)c1ccc(Cl)cc1)c1ccc(Br)cc1Cl				14.95	23	12	6.5	11.37		
O=C(NS(=O)(=O)c1ccc(Cl)cc1)c1cc(Cl)cc(Cl)c1							4.87		2.6	10.72
